Results published in ChEMBL document CHEMBL4699460, “Integrating DNA-encoded chemical libraries with virtual combinatorial library screening: Optimizing a PARP10 inhibitor” (Bioorg Med Chem Lett, 2020).

Tests used:
[1] = target: Protein mono-ADP-ribosyltransferase PARP14 (Homo sapiens) (UniProt Q460N5); assay: (§1) Inhibition of N-terminal His-GST tagged human PARP14 (1470 to 1801 residues) expressed in baculovirus infected Sf9 cells assessed as reduction in NAD+-dependent ADP ribosylation using histone as substrate at 10 uM incubated for 1 hr in presence of biotinylated NAD+ and activated DNA by chemiluminescence based microplate reader assay relative to control
Chain of Protein mono-ADP-ribosyltransferase PARP14 (Homo sapiens) (Q460N5 whole entry, the tested form may be a part): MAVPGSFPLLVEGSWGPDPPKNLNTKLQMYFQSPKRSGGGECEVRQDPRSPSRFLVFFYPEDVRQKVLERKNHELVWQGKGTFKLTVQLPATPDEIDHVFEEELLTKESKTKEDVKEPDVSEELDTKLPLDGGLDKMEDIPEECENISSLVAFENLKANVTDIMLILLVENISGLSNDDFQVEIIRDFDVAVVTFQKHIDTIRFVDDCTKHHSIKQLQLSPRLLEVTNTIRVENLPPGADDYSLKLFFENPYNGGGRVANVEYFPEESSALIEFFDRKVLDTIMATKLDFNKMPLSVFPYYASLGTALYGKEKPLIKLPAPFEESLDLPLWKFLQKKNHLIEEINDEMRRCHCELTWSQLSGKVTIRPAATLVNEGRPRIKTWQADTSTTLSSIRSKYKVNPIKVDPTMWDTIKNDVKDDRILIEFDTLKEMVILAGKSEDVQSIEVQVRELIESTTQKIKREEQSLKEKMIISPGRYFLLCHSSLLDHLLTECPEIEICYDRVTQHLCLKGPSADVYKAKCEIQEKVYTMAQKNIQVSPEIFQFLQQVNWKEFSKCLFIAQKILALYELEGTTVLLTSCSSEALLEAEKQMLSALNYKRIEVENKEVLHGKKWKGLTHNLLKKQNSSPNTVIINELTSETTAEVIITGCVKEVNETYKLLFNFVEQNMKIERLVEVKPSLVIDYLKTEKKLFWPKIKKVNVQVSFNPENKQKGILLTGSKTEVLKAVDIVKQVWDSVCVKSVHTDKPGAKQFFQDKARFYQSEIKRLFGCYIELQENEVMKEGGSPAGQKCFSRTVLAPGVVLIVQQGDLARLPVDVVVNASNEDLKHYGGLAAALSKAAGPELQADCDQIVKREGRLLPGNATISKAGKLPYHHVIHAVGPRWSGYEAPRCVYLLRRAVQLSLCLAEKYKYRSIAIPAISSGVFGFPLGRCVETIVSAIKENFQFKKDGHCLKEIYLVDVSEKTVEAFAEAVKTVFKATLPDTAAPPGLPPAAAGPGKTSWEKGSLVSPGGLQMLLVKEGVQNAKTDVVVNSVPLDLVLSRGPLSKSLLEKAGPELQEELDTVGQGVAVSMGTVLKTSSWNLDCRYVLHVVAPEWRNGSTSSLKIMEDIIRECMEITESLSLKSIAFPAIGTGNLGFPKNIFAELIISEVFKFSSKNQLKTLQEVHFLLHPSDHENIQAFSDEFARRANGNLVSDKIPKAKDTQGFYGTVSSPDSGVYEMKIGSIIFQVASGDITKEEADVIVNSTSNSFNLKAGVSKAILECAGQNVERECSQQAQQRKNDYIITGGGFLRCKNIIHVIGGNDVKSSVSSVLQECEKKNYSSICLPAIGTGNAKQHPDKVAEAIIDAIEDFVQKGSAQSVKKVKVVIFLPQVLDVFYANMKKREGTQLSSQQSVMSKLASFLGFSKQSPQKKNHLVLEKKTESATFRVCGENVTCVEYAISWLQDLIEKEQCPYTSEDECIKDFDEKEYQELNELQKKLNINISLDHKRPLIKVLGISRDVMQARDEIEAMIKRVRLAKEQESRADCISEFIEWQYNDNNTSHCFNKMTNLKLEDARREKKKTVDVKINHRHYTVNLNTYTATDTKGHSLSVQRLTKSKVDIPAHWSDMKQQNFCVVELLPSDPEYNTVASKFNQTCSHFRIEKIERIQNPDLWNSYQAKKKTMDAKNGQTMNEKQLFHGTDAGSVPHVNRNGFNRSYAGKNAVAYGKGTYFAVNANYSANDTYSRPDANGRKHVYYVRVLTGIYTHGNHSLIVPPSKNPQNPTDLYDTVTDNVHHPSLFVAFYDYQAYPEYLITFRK

[2] = target: T1, Protein mono-ADP-ribosyltransferase PARP10 (Homo sapiens) (UniProt Q53GL7); assay: as §1, with “FLAG-tagged and C-terminal strep-tagged” for “His-GST tagged”, “PARP10 (805” for “PARP14 (1470”, “1025” for “1801”
T1 sequence (whole entry): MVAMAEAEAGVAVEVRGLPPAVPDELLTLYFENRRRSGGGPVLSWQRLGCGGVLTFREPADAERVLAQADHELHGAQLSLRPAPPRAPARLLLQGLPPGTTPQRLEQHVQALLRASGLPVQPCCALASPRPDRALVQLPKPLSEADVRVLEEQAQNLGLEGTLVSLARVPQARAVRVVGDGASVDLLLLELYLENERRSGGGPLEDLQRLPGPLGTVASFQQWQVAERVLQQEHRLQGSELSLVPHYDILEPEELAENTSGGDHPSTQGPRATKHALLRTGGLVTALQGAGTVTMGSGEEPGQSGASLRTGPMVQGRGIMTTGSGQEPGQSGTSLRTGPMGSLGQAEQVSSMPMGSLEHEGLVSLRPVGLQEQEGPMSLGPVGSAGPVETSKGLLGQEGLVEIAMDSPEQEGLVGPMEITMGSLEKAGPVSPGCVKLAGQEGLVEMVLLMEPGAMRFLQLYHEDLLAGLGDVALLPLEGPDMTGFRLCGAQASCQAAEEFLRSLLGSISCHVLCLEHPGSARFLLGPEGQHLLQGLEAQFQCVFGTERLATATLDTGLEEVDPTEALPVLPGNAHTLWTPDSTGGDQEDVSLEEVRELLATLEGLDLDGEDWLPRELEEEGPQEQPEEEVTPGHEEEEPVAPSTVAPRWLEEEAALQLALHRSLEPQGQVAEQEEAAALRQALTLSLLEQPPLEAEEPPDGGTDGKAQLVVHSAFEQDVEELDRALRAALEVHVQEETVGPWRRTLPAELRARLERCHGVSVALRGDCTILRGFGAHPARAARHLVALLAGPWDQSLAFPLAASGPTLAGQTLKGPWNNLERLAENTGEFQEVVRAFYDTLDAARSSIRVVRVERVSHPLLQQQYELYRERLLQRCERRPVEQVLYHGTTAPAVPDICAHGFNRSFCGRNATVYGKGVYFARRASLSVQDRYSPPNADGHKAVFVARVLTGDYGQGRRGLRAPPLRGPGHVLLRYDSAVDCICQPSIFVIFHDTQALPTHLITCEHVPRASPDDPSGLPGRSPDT

[3] = target: Protein mono-ADP-ribosyltransferase PARP14 (Homo sapiens) (UniProt Q460N5); assay: as §1, with “1” for “10”
[4] = target: T1, Protein mono-ADP-ribosyltransferase PARP10 (Homo sapiens); assay: as §1, with “FLAG-tagged and C-terminal strep-tagged” for “His-GST tagged”, “PARP10 (805” for “PARP14 (1470”, “1025” for “1801”, “1” for “10”, “assay” for “assay relative to control”
[5] = target: T2, Protein mono-ADP-ribosyltransferase PARP10 (Homo sapiens, UniProt Q53GL7); assay: Inhibition of N-terminal FLAG-tagged and C-terminal strep-tagged human PARP10 (805 to 1025 residues) expressed in baculovirus infected Sf9 cells assessed as reduction in NAD+-dependent ADP ribosylation using histone as substrate incubated for 1 hr in presence of biotinylated NAD+ and activated DNA by chemiluminescence based microplate reader assay
T2 sequence (Q53GL7 whole entry): T1 sequence (whole entry)
Outline: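 The IC50 was derived from a concentration-dependent inhibition curve for PARP10 in the histone ADP-ribosylation assay.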

Row | inhibition [1] [%] | inhibition [2] [%] | inhibition [3] [%] | inhibition [4] [%] | IC50 [5] [µM] | Compound
1 | 10 | 35 | 6 | 0 | – | O=C(COc1ccc2c(c1)CCCC2=O)NC[C@@H]1CCCN1C(=O)CCc1nc2ccccc2[nH]c1=O
2 | – | 46 | 0 | 17 | 28 | O=C(CCc1nc2ccccc2[nH]c1=O)NCC(=O)N1CCN(C(=O)Nc2ccc3c(c2)C(=O)CCC3)CC1
3 | – | 12 | 7 | 13 | – | O=C1CCCc2cc(C(=O)N3C[C@@H]4C[C@H]3CN4C(=O)CCc3nc4ccccc4[nH]c3=O)ccc21
4 | – | 15 | 17 | 1 | – | CC[C@H]1CN(C(=O)COc2cccc3c2CCCC3=O)CCN1C(=O)CCc1nc2ccccc2[nH]c1=O
5 | – | 4 | 0 | 13 | – | O=C1CCCc2cc(C(=O)N3CCN(C(=O)CCc4nc5ccccc5[nH]c4=O)C[C@H]3CO)ccc21
6 | – | 16 | 27 | 11 | – | O=C(COc1ccc2c(c1)C(=O)CCC2)NC1CCN(C(=O)CCc2nc3ccccc3[nH]c2=O)CC1
7 | – | 10 | 2 | 13 | – | O=C(CCc1nc2ccccc2[nH]c1=O)NCC(=O)N1CCN(C(=O)COc2cccc3c2CCCC3=O)CC1
8 | 5 | 37 | 0 | 0 | – | O=C(NC[C@@H]1CCCN1C(=O)CCc1nc2ccccc2[nH]c1=O)c1ccc2c(c1)CCCC2=O
9 | – | 9 | 12 | 15 | – | O=C1CCCc2c(OCC(=O)N3CCN(C(=O)CCc4nc5ccccc5[nH]c4=O)C[C@@H]3CO)cccc21
